Tested on: Fibroblast
Experiment: Multiplex assay against human fibroblast
Assay type: toxicity, cell-based
In short: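 Live cells carried four stains from seeding: Hoechst33342, BioTracker Green Microtubule Cytoskeleton Dye, MitoTracker Red and Annexin V Alexa Fluor 680. They were imaged on a CQ1 microscope at 37°C and 5% CO2 after compound addition. Using CellPathfinder machine-learning gating, cells were split into Hoechst high-intensity objects or normal cells, normal cells into healthy, pyknosed or fragmented nuclei, and pyknosed cells into mitotic or apoptotic; tubulin, mitochondrial-mass and membrane-permeability phenotypes are per cents of healthy-nucleus cells.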

[1] = 12 h, 1 µM, compound concentration 1 uM, replicate 1
[2] = 12 h, 1 µM, compound concentration 1 uM, replicate 2
[3] = 12 h, 10 µM, compound concentration 10 uM, replicate 1
[4] = 12 h, 10 µM, compound concentration 10 uM, replicate 2
[5] = 24 h, 1 µM, compound concentration 1 uM, replicate 1
[6] = 24 h, 1 µM, compound concentration 1 uM, replicate 2
[7] = 24 h, 10 µM, compound concentration 10 uM, replicate 1
[8] = 24 h, 10 µM, compound concentration 10 uM, replicate 2

COc1cccc2cc(-c3nc([C@H]4CC[C@H](C(=O)O)CC4)n4ncnc(N)c34)[nH]c12 [OSI-027]
Population Apoptotic (%) [1]: 58%
Population Fragmented Nuclei (%) [1]: 47%
Population Healthy Nuclei (%) [1]: 40%
Population Hoechst High Intensity Objects (%) [1]: 28%
Population Membrane Permeable-Phenotype (%) [1]: 5%
Population Mitochondria Different-Phenotype (%) [1]: 0%
Population Mitotic Cells (%) [1]: 41%
Population Normal (%) [1]: 71%
Population Pyknosed Nuclei (%) [1]: 11%
Population Tubulin-Different-Phenotype (%) [1]: 7%
Total Cell Count [1]: 382
Population Apoptotic (%) [2]: 57%
Population Fragmented Nuclei (%) [2]: 68%
Population Healthy Nuclei (%) [2]: 22%
Population Hoechst High Intensity Objects (%) [2]: 26%
Population Membrane Permeable-Phenotype (%) [2]: 25%
Population Mitochondria Different-Phenotype (%) [2]: 18%
Population Mitotic Cells (%) [2]: 42%
Population Normal (%) [2]: 73%
Population Pyknosed Nuclei (%) [2]: 9%
Population Tubulin-Different-Phenotype (%) [2]: 31%
Total Cell Count [2]: 98
Population Apoptotic (%) [3]: 72%
Population Fragmented Nuclei (%) [3]: 28%
Population Healthy Nuclei (%) [3]: 56%
Population Hoechst High Intensity Objects (%) [3]: 12%
Population Membrane Permeable-Phenotype (%) [3]: 2%
Population Mitochondria Different-Phenotype (%) [3]: 2%
Population Mitotic Cells (%) [3]: 27%
Population Normal (%) [3]: 87%
Population Pyknosed Nuclei (%) [3]: 14%
Population Tubulin-Different-Phenotype (%) [3]: 0%
Total Cell Count [3]: 281
Population Apoptotic (%) [4]: 20%
Population Fragmented Nuclei (%) [4]: 65%
Population Healthy Nuclei (%) [4]: 26%
Population Hoechst High Intensity Objects (%) [4]: 31%
Population Membrane Permeable-Phenotype (%) [4]: 18%
Population Mitochondria Different-Phenotype (%) [4]: 12%
Population Mitotic Cells (%) [4]: 80%
Population Normal (%) [4]: 68%
Population Pyknosed Nuclei (%) [4]: 8%
Population Tubulin-Different-Phenotype (%) [4]: 6%
Total Cell Count [4]: 88
Population Apoptotic (%) [5]: 53%
Population Fragmented Nuclei (%) [5]: 36%
Population Healthy Nuclei (%) [5]: 50%
Population Hoechst High Intensity Objects (%) [5]: 33%
Population Membrane Permeable-Phenotype (%) [5]: 7%
Population Mitochondria Different-Phenotype (%) [5]: 1%
Population Mitotic Cells (%) [5]: 46%
Population Normal (%) [5]: 66%
Population Pyknosed Nuclei (%) [5]: 12%
Population Tubulin-Different-Phenotype (%) [5]: 5%
Total Cell Count [5]: 302
Population Apoptotic (%) [6]: 16%
Population Fragmented Nuclei (%) [6]: 68%
Population Healthy Nuclei (%) [6]: 22%
Population Hoechst High Intensity Objects (%) [6]: 34%
Population Membrane Permeable-Phenotype (%) [6]: 6%
Population Mitochondria Different-Phenotype (%) [6]: 13%
Population Mitotic Cells (%) [6]: 83%
Population Normal (%) [6]: 65%
Population Pyknosed Nuclei (%) [6]: 8%
Population Tubulin-Different-Phenotype (%) [6]: 13%
Total Cell Count [6]: 103
Population Apoptotic (%) [7]: 75%
Population Fragmented Nuclei (%) [7]: 23%
Population Healthy Nuclei (%) [7]: 64%
Population Hoechst High Intensity Objects (%) [7]: 17%
Population Membrane Permeable-Phenotype (%) [7]: 6%
Population Mitochondria Different-Phenotype (%) [7]: 0%
Population Mitotic Cells (%) [7]: 24%
Population Normal (%) [7]: 82%
Population Pyknosed Nuclei (%) [7]: 12%
Population Tubulin-Different-Phenotype (%) [7]: 0%
Total Cell Count [7]: 282
Population Apoptotic (%) [8]: 33%
Population Fragmented Nuclei (%) [8]: 60%
Population Healthy Nuclei (%) [8]: 34%
Population Hoechst High Intensity Objects (%) [8]: 33%
Population Membrane Permeable-Phenotype (%) [8]: 17%
Population Mitochondria Different-Phenotype (%) [8]: 11%
Population Mitotic Cells (%) [8]: 66%
Population Normal (%) [8]: 66%
Population Pyknosed Nuclei (%) [8]: 6%
Population Tubulin-Different-Phenotype (%) [8]: 11%
Total Cell Count [8]: 75

Source: ChEMBL document CHEMBL4689842, “EUbOPEN Chemogenomics Library wave 1” (2021)
